Test system: Mouse plasma protein binding, RED dialysis, LC/MS/MS
Assay: fraction bound to mouse plasma proteins – biochemical, rapid equilibrium dialysis, LC/MS/MS, ADME assay, late-stage follow-up (AID 1937)
Details: stronger effect = higher value
Procedure, shortened: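 System: Mouse plasma in RED dialysis device | Buffer or medium: Isotonic phosphate-buffered saline, pH 7.4, as dialysis buffer | Technique: LC/MS/MS quantitation of compound in matrix-matched buffer and plasma samples | Read-out: Percent plasma protein bound, 100% minus free percentage (buffer-to-plasma concentration ratio) | Timing: 4 h dialysis, 37 °C, shaken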

## CC1Cc2cc(S(=O)(=O)N3CCN(c4ccc(Cl)cc4)CC3)ccc2N1C(=O)C1CC1 (configuration not stated)
At 1 µM
  plasma protein bound: 99.8%
bound, at 10 µM
  plasma protein bound: 99.8%
